A selection: hits, their analogues and other compounds. The true share with any hit is near 2.7%.
RBBP9 inhibitor: blocks human serine hydrolase RBBP9. O75884. actives 0.2% (n = 220,000). inhibition, % at 7.94 µM. recombinant RBBP9, FP-Rh probe fluorescence polarization. AID 1515;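 active = inhibition above the campaign mean of all tested compounds plus 3 SD, cut at about 14% in these data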;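 note: plate controls were DMSO wells with RBBP9 for no effect and wells lacking RBBP9 protein for full effect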
Target sequence (O75884 whole entry, looked up): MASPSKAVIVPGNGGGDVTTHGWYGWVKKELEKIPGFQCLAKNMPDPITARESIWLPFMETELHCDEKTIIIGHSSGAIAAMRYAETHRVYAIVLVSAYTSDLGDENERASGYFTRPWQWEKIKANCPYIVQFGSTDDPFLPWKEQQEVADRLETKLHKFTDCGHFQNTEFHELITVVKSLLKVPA
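Test system – recombinant human RBBP9 · Input – RBBP9 2.5 µM in dispensing solution, pre-mixing · Medium – Tris buffer pH 8.0, NaCl, Pluronic · Schedule – preincubation 30 min plus labeling 45 min at 25 °C · Measured by – fluorescence polarization · Measure – % inhibition · Controls – DMSO and no-protein wells · Replicates – one well per compound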
PAFAH2 inh: PAFAH2 (human) inhibition | actives 0.99% (n = 340,000) | inhibition, % at 3.39 µM | recombinant PAFAH2, FP-rhodamine activity probe, fluorescence polarization;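 active = inhibition above the mean over all tested compounds plus 3 SD, cut at about 30% in these data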;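 note: inhibitors block probe labeling of enzyme so polarization drops; 0% = enzyme with DMSO and 100% = wells lacking PAFAH2 protein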
PAFAH1B2 inh: inhibitors of human PAFAH1B2 | P68402 | recombinant PAFAH1B2, FP-rhodamine activity probe, fluorescence polarization | inhibition, % at 3.39 µM | actives 1.2% (n = 340,000);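 active = inhibition above the mean of all tested compounds plus 3 SD, cut at about 24% in these data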;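 note: 0% = enzyme with DMSO and 100% = wells lacking PAFAH1B2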
pPAFAH inh: inhibitors of human plasma PAF acetylhydrolase (pPAFAH) | Q13093 | recombinant pPAFAH, FP-rhodamine probe fluorescence polarization | inhibition, % at 3.39 µM | actives 1.5% (n = 330,000) | AID 463082;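 active = inhibition above the mean inhibition across the screen plus 3 SD, cut at about 25% in these data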;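 note: inhibitors block binding of the rhodamine activity-based probe so polarization drops; 0% = enzyme with DMSO and 100% = wells lacking pPAFAH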
PAFAH1B3 FP inh: inhibitors of human PAFAH1B3. actives 0.28% (n = 340,000). inhibition, % at 3.39 µM. recombinant PAFAH1B3, FP-rhodamine probe, fluorescence polarization. Q15102. AID 492972;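 active = inhibition above the screen-wide average of all tested compounds plus 3 SD, cut at about 25% in these data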;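 note: 0% = enzyme with DMSO only and 100% = wells lacking PAFAH1B3 protein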
Target sequence (Q15102 whole entry, looked up): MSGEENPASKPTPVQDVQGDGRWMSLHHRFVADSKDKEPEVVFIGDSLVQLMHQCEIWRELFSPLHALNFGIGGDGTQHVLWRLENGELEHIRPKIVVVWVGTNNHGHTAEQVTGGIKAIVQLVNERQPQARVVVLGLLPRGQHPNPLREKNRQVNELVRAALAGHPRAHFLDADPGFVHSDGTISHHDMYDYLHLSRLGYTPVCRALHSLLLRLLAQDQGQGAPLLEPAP
PAFAH2 confirm: confirmation of human PAFAH2 inhibitors. actives 65% (n = 2,300). shares compounds with PAFAH2 inh. recombinant PAFAH2, FP-rhodamine activity probe, fluorescence polarization. AID 493030. inhibition, % at 3.39 µM;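 active = mean inhibition over three repeats above a set limit taken from the earlier primary screen, cut at about 30% in these data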;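 note: inhibitor blocks binding of rhodamine activity probe so polarization falls; 0% = enzyme with DMSO and 100% = wells lacking PAFAH2 protein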
Starred values were filed as active, the others as inactive.

CCOc1ccc(C(=O)OC(C)CN2CCCCC2)cc1 (stereo not given) was read as PAFAH2 inh 56.6*, PAFAH1B2 inh 3.9, pPAFAH inh -1.9, PAFAH1B3 FP inh 5.7 and PAFAH2 confirm -1.4.
For CCc1ccccc1NC(=O)CN(C)C(=O)COC(=O)c1c(Cl)cccc1Cl the results were PAFAH2 inh 2.4, PAFAH1B2 inh 10.2 and PAFAH1B3 FP inh 11.2.
For Cc1[nH]c2ccc(C(=O)OCC(=O)Nc3cccc(S(N)(=O)=O)c3)cc2c1C the results were PAFAH2 inh 69.3*, PAFAH1B2 inh 0.5, pPAFAH inh 1.9, PAFAH1B3 FP inh -0.9 and PAFAH2 confirm 64.4*.
O=C(COC(=O)c1ccccc1)NC1CCCCCC1 was read as PAFAH2 inh 86.3*, PAFAH1B2 inh 4.3, pPAFAH inh 6.6, PAFAH1B3 FP inh 8.3 and PAFAH2 confirm 78.2*.
Screening Cc1cccc(C)c1NC(=O)COC(=O)c1ccc2[nH]c3c(c2c1)CCCC3 returned RBBP9 inhibitor -8.2, PAFAH2 inh 70.4*, PAFAH1B2 inh -2.4, pPAFAH inh 11.8, PAFAH1B3 FP inh 3.0 and PAFAH2 confirm 62.1*.
Screening Nc1cccc(C(=O)OCC(=O)NC2CCCc3ccccc32)c1 (stereo not given) returned RBBP9 inhibitor -1.9, PAFAH2 inh 52.6*, PAFAH1B2 inh -3.5, pPAFAH inh 10.8, PAFAH1B3 FP inh 3.7 and PAFAH2 confirm 27.6.
`COc1cc(NC(=O)CN2C(=O)COc3ccc(S(=O)(=O)N4CCCC4)cc32)cc(OC)c1` gave PAFAH2 inh 7.6, PAFAH1B2 inh 0.8, pPAFAH inh 1.1 and PAFAH1B3 FP inh 2.1.
`COCc1cc(N2CCCC2)nc(-c2ccccc2)n1` gave RBBP9 inhibitor -7.8, PAFAH2 inh -6.3, PAFAH1B2 inh -0.1, pPAFAH inh 5.2 and PAFAH1B3 FP inh 0.0.
Screening COc1ccc(Cn2c(C)nc3c(c2=O)c2nc4ccccc4nc2n3Cc2ccco2)cc1 returned PAFAH2 inh 11.8, PAFAH1B2 inh -0.8 and PAFAH1B3 FP inh -1.8.
`COc1cc2c(cc1OC)C(Cc1ccccc1[N+](=O)[O-])=NCC2` gave PAFAH2 inh 3.2, PAFAH1B2 inh 2.6 and PAFAH1B3 FP inh 13.6.
`Cc1noc(C)c1COc1ccc(C(=O)OCC(=O)NCc2ccccc2Cl)cc1` gave RBBP9 inhibitor -5.7, PAFAH2 inh 76.3*, PAFAH1B2 inh 4.0, pPAFAH inh 12.3, PAFAH1B3 FP inh 1.7 and PAFAH2 confirm 74.4*.
COc1ccc(CNC(=O)C(=O)NCC2CCCN2S(=O)(=O)c2cccs2)cc1 (stereo not given) was read as PAFAH2 inh -1.6, PAFAH1B2 inh 5.2, pPAFAH inh 3.0 and PAFAH1B3 FP inh 6.6.
Screening Cc1ccc(NC(=O)COC(=O)CCC2CCCC2)c(Br)c1 returned PAFAH2 inh 31.4*, PAFAH1B2 inh 1.8, pPAFAH inh 17.8, PAFAH1B3 FP inh 5.7 and PAFAH2 confirm 14.0.
For CC(=O)c1c(C)nc2sc3c(=N)n(N)cnc3c2c1-c1ccc(Cl)cc1 the results were RBBP9 inhibitor -4.9, PAFAH2 inh -6.8, PAFAH1B2 inh -5.0, pPAFAH inh 1.8 and PAFAH1B3 FP inh 2.1.
For CC1C/C(=N\NC(=O)c2ccc([N+](=O)[O-])cc2)CC(C)(C)C1 (stereo not given) the results were RBBP9 inhibitor -3.7, PAFAH2 inh 5.7, PAFAH1B2 inh 1.1, pPAFAH inh 8.2 and PAFAH1B3 FP inh -1.9.
Screening CCOC(=O)CSc1nc(N)c(C#N)c(-c2ccc(OC)cc2)c1C#N returned RBBP9 inhibitor 3.7, PAFAH2 inh 0.7, PAFAH1B2 inh 5.1, pPAFAH inh 7.9 and PAFAH1B3 FP inh 3.9.
`CC(=O)c1coc2ccc(OCCN3CCCCC3)cc12` gave RBBP9 inhibitor 2.4, PAFAH2 inh -3.7, PAFAH1B2 inh 0.7, pPAFAH inh -2.0 and PAFAH1B3 FP inh -2.5.
CC(C)Cc1cc(C(=O)NCCCN2CCOCC2)no1 was read as RBBP9 inhibitor -5.9, PAFAH2 inh -6.0, PAFAH1B2 inh -0.3, pPAFAH inh 1.3 and PAFAH1B3 FP inh 2.2.
